# Experimental data collected from several papers.
# Target: Tyrosine-protein kinase Fer (FER, Homo sapiens, UniProt P16591)
Compound,effect on,mode,method,concentration,quantity,result
Cc1ccc(NC(=O)c2ccc(CN3CCN(C)CC3)cc2)cc1Nc1nc(-c2cccnc2)cs1,cell-free assay,,,0.5 µM,remaining signal,97.6%
Cc1cnc(NC2CCOCC2)nc1-n1cnc(C(=O)NC(CN)c2cc(F)cc(Cl)c2)c1 (centres unmarked),enzyme activity,inhibitor,radiometric,1 µM,remaining activity,104%
C[C@@H]1CN(c2cc(-c3n[nH]c4ccc(OC5(C)CC5)cc34)ncn2)C[C@H](C)O1,cell-free assay,,competition with immobilised ligand,0.1 µM,remaining binding,86%
CNC(=O)c1cc(Oc2ccc(NC(=O)Nc3ccc(Cl)c(C(F)(F)F)c3)cc2)ccn1,enzyme activity,inhibitor,,10 µM,inhibition,-30%
CO[C@@H](C)c1c(Nc2ccc([C@H](N(C)C(=O)C3CCS(=O)(=O)CC3)C(F)(F)F)cc2)cnc2cc(Cl)nn12,cell-free assay,,competition with immobilised ligand,1 µM,remaining binding,88%
O=C1NC(=O)c2cc(Nc3ccc(F)cc3)c(Nc3ccc(F)cc3)cc21,cell-free assay,,,0.5 µM,remaining signal,96.4%
CCCS(=O)(=O)Nc1ccc(F)c(C(=O)c2c[nH]c3ncc(-c4ccc(Cl)cc4)cc23)c1F,enzyme activity,inhibitor,,1 µM,inhibition,< 10%
CC/C(=N\NC(=O)NCc1cccc(O)c1)c1ccc(O)c(C)c1O,enzyme activity,inhibitor,,0.1 µM,inhibition,-2.3%
c1nc2c(Nc3ccc4c(c3)OCCO4)nc(Nc3ccc4c(c3)OCCO4)nc2[nH]1,enzyme activity,inhibitor,,10 µM,activity vs control,5.7%
Cc1ccc(Nc2nccc(N(C)c3ccc4c(C)n(C)nc4c3)n2)cc1S(N)(=O)=O,enzyme activity,inhibitor,,0.3 µM,inhibition,-24%
CCCCN(CCCC)C(=O)CN1C[C@H](c2cc(OC)c3c(c2)OCO3)[C@@H](C(=O)O)[C@@H]1CC(C)(C)CCC,cell-free assay,,competition with immobilised ligand,1 µM,remaining binding,100%
O=c1cc(-c2cccc3c2Sc2ccccc2S3)oc(N2CCOCC2)c1,enzyme activity,inhibitor,,0.5 µM,remaining activity,103%
C[C@H](c1ccc(F)cc1)N(Cc1cccc(C(=O)O)c1)C(=O)c1cnc2ccccc2c1,cell-free assay,,competition with immobilised ligand,1 µM,remaining binding,100%
CCN(CC)CCNC(=O)c1c(C)[nH]c(/C=C2\C(=O)Nc3ccc(F)cc32)c1C,enzyme activity,inhibitor,,10 µM,inhibition,55%
Cc1ccc(C(=O)Nc2ccc(CN3CCN(C)CC3)c(C(F)(F)F)c2)cc1C#Cc1cnc2cccnn12,enzyme activity,,,23.5 nM,remaining activity,94%
O=C(O)c1ccc2c3c1cccc3c(=O)n1c3ccccc3nc21,enzyme activity,inhibitor,,0.5 µM,remaining activity,96.5%
CC(C)(O)[C@H]1CC[C@H](Nc2ccc3ncc(-c4cccc(C(F)(F)F)c4)n3n2)CC1,enzyme activity,inhibitor,,1 µM,remaining activity,77.1%
Cc1sc(C(=O)NC2COC2)cc1-n1cc(NC(=O)Nc2c(F)cccc2Cl)cn1,enzyme activity,inhibitor,,10 µM,remaining activity,90%
O=c1c2ccccc2[nH]c(=S)n1CCN1CCC(=C(c2ccc(F)cc2)c2ccc(F)cc2)CC1,enzyme activity,inhibitor,,0.5 µM,remaining activity,95.2%
COc1ccc2c(c1)O[C@@H](c1ccc(OC)c(OC)c1)C[C@H]2NC(=O)C1(c2ccc3c(c2)OC(F)(F)O3)CC1,cell-free assay,,competition with immobilised ligand,1 µM,remaining binding,100%
Nc1ncnc2occ(-c3ccc(NC(=O)Nc4cc(C(F)(F)F)ccc4F)cc3)c12,cell-free assay,,,20 µM,remaining signal,9%
O=C1NC(c2ccccn2)Sc2ccccc21 (centres unmarked),cell-free assay,,competition with immobilised ligand,1 µM,remaining binding,84%
COc1cc2c(N3CCN(C(=O)Nc4ccc(OC(C)C)cc4)CC3)ncnc2cc1OCCCN1CCCCC1,cell-free assay,,,0.5 µM,remaining signal,104%
C[C@@H](c1cccc(C#N)c1)n1cc(Cl)cc(C(N)=O)c1=N,cell-free assay,,competition with immobilised ligand,1 µM,remaining binding,100%
CCCOc1ccc(OC)c(F)c1C(=O)c1ccc(C(=O)N[C@@H]2CNC[C@H]2NC(=O)c2ccc3[nH]ncc3c2)cc1,enzyme activity,inhibitor,,10 µM,remaining activity,105%
Cc1ccc(C(=O)NCc2ccsc2)cc1C#Cc1cn(C(C)C)c2ncnc(N)c12,enzyme activity,inhibitor,,1 µM,activity vs control,92%
C[C@@H]1CCN(C(=O)CC#N)C[C@@H]1N(C)c1ncnc2[nH]ccc12,cell-free assay,,,0.5 µM,remaining signal,104%
COc1cc2ncnc(Nc3ccc(Oc4ccccc4)cc3C)c2cc1OC,enzyme activity,inhibitor,,1 µM,inhibition,54%
CC1=C(C#N)C(c2ccc3c(c2)c(NC(=O)c2ccccc2C)nn3C)C(C#N)=C(C)N1,cell-free assay,,competition with immobilised ligand,1 µM,remaining binding,88%
CCN(CC)c1ccc(C2=NNC(=O)CC2C)cc1[N+](=O)[O-] (centres unmarked),enzyme activity,inhibitor,,10 µM,remaining activity,119%
O=C(Nc1cnn(-c2csc(C(=O)NC3COC3)c2)c1)Nc1c(F)cccc1Cl,enzyme activity,inhibitor,,5 µM,remaining activity,89.8%
CC(C)(C)c1nc2c(s1)c1nc(N)ncc1c1ccc(NS(=O)(=O)c3c(F)cccc3F)c(F)c12,enzyme activity,inhibitor,radiometric,1 µM,remaining activity,111%
